Columns and labels:
[1] = target: Peripheral plasma membrane protein CASK (Homo sapiens) (UniProt O14936); test: Binding affinity to wild-type human partial length CASK (M1 to H315 residues) expressed in mammalian expression system assessed as residual binding level at 1 uM by Kinomescan method relative to control
[2] = target: Mitogen-activated protein kinase 8 (Homo sapiens) (UniProt P45983); test: Binding affinity to wild-type human full length JNK1 (M1 to Q384 residues) expressed in mammalian expression system assessed as residual binding level at 1 uM by Kinomescan method relative to control
Summary of the method: (§1)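 KinomeScan, an active site-directed competition binding panel of 468 kinases. The test compound was at 1 μM. The readout is remaining kinase binding as a percentage of the DMSO control. Scores above 35% were treated as weak binding and not listed.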

[3] = target: MAP kinase-activated protein kinase 5 (Homo sapiens) (UniProt Q8IW41); test: Binding affinity to wild-type human partial length MAPKAPK5 (M1 to D322 residues) expressed in mammalian expression system assessed as residual binding level at 1 uM by Kinomescan method relative to control
[4] = target: Phosphatidylinositol 4,5-bisphosphate 3-kinase catalytic subunit gamma isoform (Homo sapiens) (UniProt P48736); test: Binding affinity to wild-type human partial length PIK3CG (S144 to A1102 residues) expressed in mammalian expression system assessed as residual binding level at 1 uM by Kinomescan method relative to control
[5] = target: Tyrosine-protein kinase ZAP-70 (Homo sapiens) (UniProt P43403); test: Binding affinity to wild-type human partial length ZAP70 (D20 to G299 residues) expressed in mammalian expression system assessed as residual binding level at 1 uM by Kinomescan method relative to control
[6] = target: Serine/threonine-protein kinase LATS2 (Homo sapiens) (UniProt Q9NRM7); test: Binding affinity to wild-type human partial length LATS2 (Q641 to V1088 residues) expressed in mammalian expression system assessed as residual binding level at 1 uM by Kinomescan method relative to control
[7] = test system: Receptor-type tyrosine-protein kinase FLT3 (Homo sapiens), P36888 [UNDEFINED MUTATION]; test: Binding affinity to human partial length FLT3 ITD mutant expressed in bacterial expression system assessed as residual binding level at 1 uM by Kinomescan method relative to control
Summary of the method: (§2)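 KinomeScan active site-directed competition binding panel (468 kinases), compound tested at 1 μM. Result expressed as remaining kinase signal versus DMSO control (percent of control).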

[8] = target: MAP/microtubule affinity-regulating kinase 4 (Homo sapiens) (UniProt Q96L34); test: Binding affinity to wild-type human partial length MARK4 (K29 to G340 residues) expressed in bacterial expression system assessed as residual binding level at 1 uM by Kinomescan method relative to control
[9] = test system: Leucine-rich repeat serine/threonine-protein kinase 2 (Homo sapiens), Q5S007 [G2019S]; test: Binding affinity to human partial length LRRK2 G2019S mutant (H970 to E2527 residues) expressed in mammalian expression system assessed as residual binding level at 1 uM by Kinomescan method relative to control; summary of the method: as §2
[10] = target: MAP kinase-activated protein kinase 2 (Homo sapiens) (UniProt P49137); test: Binding affinity to wild-type human partial length MAPKAPK2 (V48 to D345 residues) expressed in bacterial expression system assessed as residual binding level at 1 uM by Kinomescan method relative to control
[11] = target: Serine/threonine-protein kinase PAK 6 (Homo sapiens) (UniProt Q9NQU5); test: Binding affinity to wild-type human partial length PAK6 (N298 to C681 residues) expressed in bacterial expression system assessed as residual binding level at 1 uM by Kinomescan method relative to control
Summary of the method: (§3)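 Active-site-directed competition binding panel of 468 kinases (KinomeScan), compound at 1 μM. The read-out is kinase remaining bound, given as a percentage of the DMSO control. […]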

[12] = target: Receptor-type tyrosine-protein kinase FLT3 (Homo sapiens) (UniProt P36888); test: Binding affinity to wild-type human partial length FLT3 (V592 to Y969 residues) expressed in bacterial expression system assessed as residual binding level at 1 uM by Kinomescan method relative to control
[13] = target: Serine/threonine-protein kinase TNNI3K (Homo sapiens) (UniProt Q59H18); test: Binding affinity to wild-type human full length TNNI3K (M1 to S835 residues) expressed in bacterial expression system assessed as residual binding level at 1 uM by Kinomescan method relative to control; summary of the method: as §1
[14] = target: Serine/threonine-protein kinase Nek11 (Homo sapiens) (UniProt Q8NG66); test: Binding affinity to wild-type human partial length NEK11 (M1 to E313 residues) expressed in mammalian expression system assessed as residual binding level at 1 uM by Kinomescan method relative to control; summary of the method: as §3
[15] = target: Uncharacterized serine/threonine-protein kinase SBK3 (Homo sapiens) (UniProt P0C264); test: Binding affinity to wild-type human partial length SgK110 (L22 to R329 residues) expressed in bacterial expression system assessed as residual binding level at 1 uM by Kinomescan method relative to control
Summary of the method: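 Active site-directed competition binding panel (KinomeScan, 468 kinases). Test compound at 1 μM. Read-out is kinase binding remaining versus DMSO control, expressed as percent of control. Scores above 35% are treated as weak binding.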

[16] = test system: Phosphatidylinositol 4,5-bisphosphate 3-kinase catalytic subunit alpha isoform (Homo sapiens), P42336 [H1047L]; test: Binding affinity to human partial length PIK3CA H1047L mutant (R108 to N1068 residues) expressed in mammalian expression system assessed as residual binding level at 1 uM by Kinomescan method relative to control; summary of the method: as §2
[17] = target: Macrophage colony-stimulating factor 1 receptor (Homo sapiens) (UniProt P07333); test: Binding affinity to wild-type human partial length CSF1R (I564 to S939 residues) expressed in bacterial expression system assessed as residual binding level at 1 uM by Kinomescan method relative to control; summary of the method: as §3
[18] = target: Protein kinase C iota type (Homo sapiens) (UniProt P41743); test: Binding affinity to wild-type human partial length PRKCI (H215 to V587 residues) expressed in mammalian expression system assessed as residual binding level at 1 uM by Kinomescan method relative to control; summary of the method: as §3
[19] = target: Serine/threonine-protein kinase MRCK gamma (Homo sapiens) (UniProt Q6DT37); test: Binding affinity to wild-type human partial length DMPK2 (S46 to S408 residues) expressed in bacterial expression system assessed as residual binding level at 1 uM by Kinomescan method relative to control
[20] = test system: Phosphatidylinositol 4,5-bisphosphate 3-kinase catalytic subunit alpha isoform (Homo sapiens), P42336 [Q546K]; test: Binding affinity to human partial length PIK3CA Q546K mutant (R108 to N1068 residues) expressed in mammalian expression system assessed as residual binding level at 1 uM by Kinomescan method relative to control; summary of the method: as §2
[21] = target: Serine/threonine-protein kinase DCLK3 (Homo sapiens) (UniProt Q9C098); test: Binding affinity to wild-type human partial length DCAMKL3 (E140 to V628 residues) expressed in bacterial expression system assessed as residual binding level at 1 uM by Kinomescan method relative to control

Phosphatidylinositol 4,5-bisphosphate 3-kinase catalytic subunit alpha isoform (Homo sapiens), P42336 [Q546K], sequence (P42336 whole entry Q546K, the tested form may be a part, canonical isoform): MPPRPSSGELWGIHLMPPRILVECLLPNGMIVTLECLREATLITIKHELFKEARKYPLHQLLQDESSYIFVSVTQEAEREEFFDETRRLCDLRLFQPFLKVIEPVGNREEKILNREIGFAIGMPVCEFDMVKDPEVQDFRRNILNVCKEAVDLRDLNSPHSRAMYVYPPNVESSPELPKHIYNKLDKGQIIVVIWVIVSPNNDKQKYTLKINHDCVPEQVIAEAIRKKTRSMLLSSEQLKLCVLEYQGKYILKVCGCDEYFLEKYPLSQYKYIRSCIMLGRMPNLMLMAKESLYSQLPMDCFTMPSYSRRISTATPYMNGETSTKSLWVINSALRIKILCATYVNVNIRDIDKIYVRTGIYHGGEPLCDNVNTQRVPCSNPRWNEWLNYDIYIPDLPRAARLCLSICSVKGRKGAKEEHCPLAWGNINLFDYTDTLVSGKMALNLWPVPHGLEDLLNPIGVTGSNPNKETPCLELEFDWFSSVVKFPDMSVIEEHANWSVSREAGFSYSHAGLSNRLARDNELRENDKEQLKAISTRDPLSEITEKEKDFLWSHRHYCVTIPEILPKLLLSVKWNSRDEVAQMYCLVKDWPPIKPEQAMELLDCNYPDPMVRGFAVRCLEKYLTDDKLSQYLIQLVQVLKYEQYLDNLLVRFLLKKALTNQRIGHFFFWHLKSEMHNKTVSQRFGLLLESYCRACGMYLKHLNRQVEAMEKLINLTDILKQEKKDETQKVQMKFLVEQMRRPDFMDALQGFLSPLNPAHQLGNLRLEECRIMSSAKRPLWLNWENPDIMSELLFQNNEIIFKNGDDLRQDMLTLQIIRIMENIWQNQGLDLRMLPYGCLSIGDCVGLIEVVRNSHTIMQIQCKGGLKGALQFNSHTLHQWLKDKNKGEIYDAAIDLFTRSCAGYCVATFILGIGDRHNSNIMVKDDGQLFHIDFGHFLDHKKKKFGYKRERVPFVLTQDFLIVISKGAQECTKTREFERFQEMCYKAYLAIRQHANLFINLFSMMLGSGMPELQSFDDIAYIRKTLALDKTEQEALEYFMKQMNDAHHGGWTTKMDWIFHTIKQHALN
Protein kinase C iota type (Homo sapiens), sequence (P41743 whole entry, the tested form may be a part): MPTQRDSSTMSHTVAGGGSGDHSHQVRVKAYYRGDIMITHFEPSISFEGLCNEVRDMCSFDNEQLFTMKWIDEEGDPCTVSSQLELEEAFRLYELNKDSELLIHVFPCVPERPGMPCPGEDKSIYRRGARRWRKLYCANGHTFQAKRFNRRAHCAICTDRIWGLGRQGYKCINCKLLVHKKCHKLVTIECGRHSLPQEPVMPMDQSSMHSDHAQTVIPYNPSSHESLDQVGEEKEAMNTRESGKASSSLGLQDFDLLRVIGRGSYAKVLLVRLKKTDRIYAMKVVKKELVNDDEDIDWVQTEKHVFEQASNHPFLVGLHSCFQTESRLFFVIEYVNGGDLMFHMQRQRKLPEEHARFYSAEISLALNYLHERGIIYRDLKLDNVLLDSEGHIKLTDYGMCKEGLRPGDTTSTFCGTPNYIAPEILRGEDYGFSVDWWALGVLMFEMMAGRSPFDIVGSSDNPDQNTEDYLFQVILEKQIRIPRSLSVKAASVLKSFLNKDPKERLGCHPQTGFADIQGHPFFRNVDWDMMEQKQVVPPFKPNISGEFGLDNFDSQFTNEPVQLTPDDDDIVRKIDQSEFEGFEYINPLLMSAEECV
MAP kinase-activated protein kinase 5 (Homo sapiens), sequence (Q8IW41 whole entry, the tested form may be a part, canonical isoform): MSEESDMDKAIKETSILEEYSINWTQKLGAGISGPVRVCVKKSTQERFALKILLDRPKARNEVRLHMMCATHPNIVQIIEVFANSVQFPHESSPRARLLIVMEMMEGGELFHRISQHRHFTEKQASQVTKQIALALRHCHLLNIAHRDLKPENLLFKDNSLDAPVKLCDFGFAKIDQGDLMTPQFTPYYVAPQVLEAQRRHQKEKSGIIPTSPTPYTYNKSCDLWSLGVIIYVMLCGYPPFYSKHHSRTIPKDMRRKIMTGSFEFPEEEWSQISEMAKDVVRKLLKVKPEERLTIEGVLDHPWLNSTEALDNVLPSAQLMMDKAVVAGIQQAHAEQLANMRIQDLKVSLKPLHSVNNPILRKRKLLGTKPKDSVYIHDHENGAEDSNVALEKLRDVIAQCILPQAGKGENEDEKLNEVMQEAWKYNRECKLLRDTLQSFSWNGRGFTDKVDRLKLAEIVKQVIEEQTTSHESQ
Phosphatidylinositol 4,5-bisphosphate 3-kinase catalytic subunit alpha isoform (Homo sapiens), P42336 [H1047L], sequence (P42336 whole entry H1047L, the tested form may be a part, canonical isoform): as the sequence (P42336 whole entry Q546K, the tested form may be a part, canonical isoform) above, with K546Q, H1047L counted along it
MAP/microtubule affinity-regulating kinase 4 (Homo sapiens), sequence (Q96L34 whole entry, the tested form may be a part): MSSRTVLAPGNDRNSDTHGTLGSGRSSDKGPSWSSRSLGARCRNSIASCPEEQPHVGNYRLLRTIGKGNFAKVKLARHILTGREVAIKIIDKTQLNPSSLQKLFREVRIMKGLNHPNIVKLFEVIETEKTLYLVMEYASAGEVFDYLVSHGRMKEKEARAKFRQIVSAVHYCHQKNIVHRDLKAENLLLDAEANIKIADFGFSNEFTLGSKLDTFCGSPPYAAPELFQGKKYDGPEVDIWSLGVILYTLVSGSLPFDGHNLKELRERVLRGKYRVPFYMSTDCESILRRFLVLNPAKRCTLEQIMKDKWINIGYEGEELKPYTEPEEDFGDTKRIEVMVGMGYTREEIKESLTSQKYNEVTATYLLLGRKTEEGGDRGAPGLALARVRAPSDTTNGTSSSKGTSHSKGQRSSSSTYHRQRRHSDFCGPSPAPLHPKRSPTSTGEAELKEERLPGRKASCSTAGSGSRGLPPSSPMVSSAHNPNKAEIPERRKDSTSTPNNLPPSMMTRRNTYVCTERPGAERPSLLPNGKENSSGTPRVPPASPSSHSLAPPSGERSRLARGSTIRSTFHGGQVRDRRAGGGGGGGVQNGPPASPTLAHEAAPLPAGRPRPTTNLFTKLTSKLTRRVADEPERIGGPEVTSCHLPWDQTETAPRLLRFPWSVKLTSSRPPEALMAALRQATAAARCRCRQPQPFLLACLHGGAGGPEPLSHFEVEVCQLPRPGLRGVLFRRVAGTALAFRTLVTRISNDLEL
Peripheral plasma membrane protein CASK (Homo sapiens), sequence (O14936 whole entry, the tested form may be a part): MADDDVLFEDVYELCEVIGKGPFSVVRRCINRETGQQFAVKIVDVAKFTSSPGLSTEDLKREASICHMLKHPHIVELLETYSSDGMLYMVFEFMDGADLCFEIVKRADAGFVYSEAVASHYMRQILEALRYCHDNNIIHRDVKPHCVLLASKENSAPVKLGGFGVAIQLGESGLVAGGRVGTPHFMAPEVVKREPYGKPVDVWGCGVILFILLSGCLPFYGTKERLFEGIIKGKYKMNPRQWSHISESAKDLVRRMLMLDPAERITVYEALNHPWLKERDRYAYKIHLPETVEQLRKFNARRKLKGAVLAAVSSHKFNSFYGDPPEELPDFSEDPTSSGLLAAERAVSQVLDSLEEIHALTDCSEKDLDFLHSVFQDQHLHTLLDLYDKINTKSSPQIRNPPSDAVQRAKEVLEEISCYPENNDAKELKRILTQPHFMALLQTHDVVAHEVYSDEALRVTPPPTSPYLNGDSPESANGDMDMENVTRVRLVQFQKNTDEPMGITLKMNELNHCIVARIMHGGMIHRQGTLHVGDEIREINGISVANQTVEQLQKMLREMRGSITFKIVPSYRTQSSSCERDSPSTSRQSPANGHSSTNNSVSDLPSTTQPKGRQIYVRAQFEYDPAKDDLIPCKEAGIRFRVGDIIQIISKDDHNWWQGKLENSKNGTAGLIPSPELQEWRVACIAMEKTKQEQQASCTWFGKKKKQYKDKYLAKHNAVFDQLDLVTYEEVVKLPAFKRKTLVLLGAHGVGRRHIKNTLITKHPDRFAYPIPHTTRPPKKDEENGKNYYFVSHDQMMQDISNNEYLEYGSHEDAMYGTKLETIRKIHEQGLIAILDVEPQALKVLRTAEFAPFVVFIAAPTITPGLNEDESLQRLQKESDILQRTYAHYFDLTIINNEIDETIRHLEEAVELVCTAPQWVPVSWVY

C=CC(=O)Nc1ccccc1Nc1nc(Nc2ccc(N3CCN(C)CC3)cc2)ncc1C(=O)Nc1c(C)cccc1Cl
Activity [1]: 73% | Activity [2]: 88% | Activity [3]: 100% | Activity [4]: 100% | Activity [5]: 100% | Activity [6]: 100% | Activity [7]: 100% | Activity [8]: 95% | Activity [9]: 100% | Activity [10]: 100% | Activity [11]: 81% | Activity [12]: 99% | Activity [13]: 83% | Activity [14]: 72% | Activity [15]: 60% | Activity [16]: 71% | Activity [17]: 7.3% | Activity [18]: 94% | Activity [19]: 100% | Activity [20]: 100% | Activity [21]: 100%

Reference: ChEMBL document CHEMBL4354843, “Structure-Based Design of a Potent and Selective Covalent Inhibitor for SRC Kinase That Targets a P-Loop Cysteine” (J Med Chem, 2020)
